# Source: PubChem BioAssay
# m5-HT2A agonist: agonists of mouse serotonin 5-HT2A receptor (HTR2A) | P35363 | CHO-K1 mHTR2A beta-arrestin complementation, luminescence; percent of 30 µM serotonin response | activation, % at 7.6 µM | actives 0.66% (n = 360,000) | AID 624169;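 active means activation above a run cutoff, the mean activation of all tested compounds plus 3 SD, cut at about 14% in these data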;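 further: 0% = plate median of compound wells and 100% = 30 µM serotonin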
# APJ antagonist: APJ receptor antagonism; P35414; CHO-K1 APJ beta-arrestin complementation, luminescence; inhibition, % at 20 µM; actives 0.32% (n = 330,000);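 active means inhibition above about 40% at 20 µM, limit read from the data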;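 further: cells challenged with 10 nM apelin-13 agonist together with compound; plate controls were apelin-13 plus DMSO wells for no effect and DMSO wells lacking apelin-13 for full effect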
# CCR6 antag: CCR6 (human) receptor antagonism. CHO-K1 CCR6 PathHunter beta-arrestin, luminescence, CCL20-stimulated. P51684. AID 493098. inhibition, % at 20 µM. actives 0.49% (n = 340,000);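 active means compounds whose inhibition of the agonist-driven luminescence signal at 20 µM reaches about 50%, limit read from the data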;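 further: cells stimulated with CCL20 at 14 nM final; plate controls were DMSO with CCL20 for no effect and DMSO without agonist for full effect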
# APJ ag: activates the human apelin receptor APJ. P35414. CHO-K1 APJ PathHunter beta-arrestin, luminescence; 0% DMSO wells, 100% apelin. actives 0.11% (n = 330,000). activation, % at 20 µM;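 active means activation more than six SD over the plate average, tested at 20 µM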;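 further: 0% = DMSO alone and 100% = apelin-13 at 10 nM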
#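 Incubation: overnight seeding, 90 min compound at 25 °C, 1 h detection; test system: PathHunter CHO-K1 APJ (AGTRL-1) beta-arrestin reporter cells; amount: 1000 cells/well; doses: one dose, 20 µM compound, 1% DMSO; measured by: beta-gal luminescence; measure: agonist-driven arrestin binding to APJ; benchmarks: negative DMSO alone, positive Apelin-13 at 10 nM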
# CXCR6 block: blocks human CXCR6 beta-arrestin recruitment; AID 602244; O00574; inhibition, % at 20 µM; actives 0.36% (n = 360,000); CHO-K1 PathHunter CXCR6 beta-arrestin, luminescence; in the data active means inhibition above about 34%, passing the limit was not always enough;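 further: antagonist mode with CXCL16 agonist at 10 nM final; 0% = 10 nM CXCL16 with DMSO and 100% = unstimulated wells without agonist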
# Target sequence (O00574 whole entry, looked up): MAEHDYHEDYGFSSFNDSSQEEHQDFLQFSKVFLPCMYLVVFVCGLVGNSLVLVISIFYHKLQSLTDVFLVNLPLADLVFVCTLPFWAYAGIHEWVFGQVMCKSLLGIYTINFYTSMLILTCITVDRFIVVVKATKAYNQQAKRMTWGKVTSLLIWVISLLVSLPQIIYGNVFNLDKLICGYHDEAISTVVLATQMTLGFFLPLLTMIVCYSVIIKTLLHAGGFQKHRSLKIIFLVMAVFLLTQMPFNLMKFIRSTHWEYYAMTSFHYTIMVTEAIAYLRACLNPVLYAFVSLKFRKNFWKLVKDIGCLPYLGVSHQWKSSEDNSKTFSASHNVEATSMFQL
# EBI2 antag: EBI2 (human) antagonism; P32249; EBI2 beta-arrestin recruitment, luminescence, 7a,25-OHC stimulated; inhibition, % at 5 µM; actives 0.81% (n = 360,000); AID 651636; in the data active means inhibition above about 38%;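 further: enzyme fragment complementation signal reports receptor beta-arrestin coupling in cells; 0% = agonist plus DMSO wells and 100% = wells without agonist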
# OPRM1 ag: activates human mu opioid receptor in HTR2A counterscreen; shares compounds with m5-HT2A agonist; AID 624380; activation, % at 9.3 µM; U2OS OPRM1 beta-arrestin PathHunter, luminescence; DMSO 0%, DAMGO 9.3 µM 100%; actives 5.3% (n = 2,300);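 active means mean activation above the mean of DMSO-only wells plus 3 SD, cut at about 0.5% in these data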
# m5-HT2A ag conf: confirmation of mouse HTR2A serotonin receptor agonists | shares compounds with m5-HT2A agonist | CHO-K1 PathHunter beta-arrestin recruitment, luminescence; DMSO 0%, 30 µM serotonin 100% | activation, % at 7.6 µM | actives 19% (n = 2,300);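 active means mean activation across triplicates above the hit threshold derived in the original primary screen, cut at about 15% in these data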
# * = called active by the depositor; nt = no result given. Only some compounds are listed: those with a hit (about 2.1% of all), similar ones and a draw of the others.
SMILES,m5-HT2A agonist,APJ antagonist,CCR6 antag,APJ ag,CXCR6 block,EBI2 antag,OPRM1 ag,m5-HT2A ag conf
COCCN1C(=O)C(=O)/C(=C(/O)c2ccc(S(=O)(=O)N3CCCCC3)cc2)C1c1ccc(OC)cc1 (configuration not stated),6,4,8,0,-6,0,nt,nt
CCOC(=O)C1CCN(C(=O)c2ccc3c(c2)OCCO3)CC1,6,-3,7,-4,5,-12,nt,nt
CC(=O)NCCn1c(SCC#N)nc2ccccc2c1=O,15*,0,5,0,0,2,0,-2
O=S(=O)(c1ccc(NC(=S)NCCC(c2ccccc2)c2ccccc2)cc1)N1CCOCC1,-6,-15,8,1,-3,4,nt,nt
CC(Sc1ccc(Cl)cc1)C(=O)N(C)CC(=O)Nc1ccc(N2CCOCC2)cc1 (configuration not stated),18*,-4,13,-6,-7,-1,0,8
COc1cc(OC)c(C(=O)Nc2ccc(C(=O)c3ccccc3)cc2)cc1OC,-3,6,13,3,8,4,nt,nt
CC(C)Cc1cc(C(=O)Nc2sc3c(c2C#N)CCC3)no1,17*,17,8,-1,13,-2,0,4
Cc1ccc(OCCC(=O)OCC(=O)Nc2ccccc2)cc1,17*,1,-6,-4,-12,-4,-1,-5
COc1ccc(C2CCCN2C(=S)Nc2ccc(C)c(C)c2)cc1OC (configuration not stated),0,-15,10,0,-14,7,nt,nt
C=CCOC(=O)c1ccccc1C(=O)OCC1CO1 (configuration not stated),23*,nt,6,nt,2,-4,0,4
O=C1Nc2ccccc2C1Cc1ccccc1 (configuration not stated),3,-5,-9,-3,7,2,nt,nt
CCOC(=O)CC1(NC(=O)c2cc(COc3cccc(OC)c3)on2)CCCCC1,15*,0,1,2,-3,5,-1,-5
OC(COc1ccc(OCC(O)CN2CCCCC2)cc1)CN1CCCCC1 (configuration not stated),17*,0,1,1,-13,-2,-1,-4
Cc1ccc(NS(=O)(=O)c2ccc3c(c2)NC(=O)CCS3)c(Br)c1,0,-1,-1,-3,-7,-9,nt,nt
CCOC(=O)N1CCN(C(c2ccc(F)cc2)c2sc3nc(C)nn3c2O)CC1 (configuration not stated),32*,10,1,-3,0,-5,-1,-3
Nc1cc(Cl)nnc1Cl,19*,5,9,-2,-5,5,-1,-2
CC(C)(C)C1CCC(OCC(O)CN2CCN(Cc3ccccc3)CC2)CC1 (configuration not stated),-6,11,16,-3,10,-16,nt,nt
CCOC(=O)C1CCCN(S(=O)(=O)c2ccc(OC)cc2)C1 (configuration not stated),24*,-16,-9,-4,-4,-3,-1,-3
CC(C)(C)c1csc(NC(=O)c2c(F)c(F)c(F)c(F)c2F)n1,17*,-6,10,-1,-12,-4,0,15*
C#CCOCCOCCOCCNc1nc(N2CCOCC2)nc(N2CCN(C(=O)CCCCCCCCCCNC(=O)[C@@H](CCC(=O)O)n3cc(CCCCCN)nn3)CC2)n1,15*,17,0,4,5,-2,-1,-2
C[C@H](CO)N1C[C@H](C)[C@@H](CN(C)S(C)(=O)=O)Oc2ccc(NC(=O)C3CC3)cc2C1=O,2,-4,11,3,-6,-5,nt,nt
CN(C)CCNC(=O)c1cc2ccccc2oc1=O,16*,-4,-10,-2,-7,-5,0,-3
COc1ccc(CC(=O)Nc2cc(C)on2)cc1OC,15*,4,-5,-5,8,-7,-1,-2
Cc1cccc(CN2CCN(c3ncccn3)CC2)c1,37*,12,-2,-2,-6,5,-1,93*
CCOc1ccc(S(=O)(=O)NCCC(=O)NCc2ccc(OC)c(OC)c2)cc1,14*,-1,6,-4,3,-5,1.5*,8
SMILES,m5-HT2A agonist,APJ antagonist,CCR6 antag,APJ ag,CXCR6 block,EBI2 antag,OPRM1 ag,m5-HT2A ag conf
O=c1c2cc(Br)ccc2[nH]c(=S)n1Cc1ccccc1,-1,7,4,-2,-4,11,nt,nt
Cc1cc2nsnc2c(S(=O)(=O)N2CCN(C)CC2)c1C,2,6,0,-4,2,3,nt,nt
COc1cc2[nH]c(=S)n(Cc3cccs3)c(=O)c2cc1OC,19*,14,3,0,0,9,-1,-2
O=C(NC1(N2CCOCC2)CC1)c1ccc(Cl)cc1,15*,-4,6,-3,-5,-2,-1,-2
Cc1noc(C)c1S(=O)(=O)N1CCCC(C(=O)N2CCN(C3CCCCC3)CC2)C1 (configuration not stated),0,-72,1,-5,2,1,nt,nt
O=C(Nc1n[nH]c(=S)s1)c1ccc2ccccc2c1,18*,-12,-2,3,-12,-5,0,2
COc1ccc(Cn2c(C)nc3ccc([N+](=O)[O-])cc3c2=O)cc1,0,-10,6,0,-8,0,nt,nt
Oc1cc2c(cc1O)C(c1ccccc1)CNCC2 (configuration not stated),14,2,14,-1,-4,-7,nt,nt
O=C(COC(=O)c1ccc[n+]([O-])c1)Nc1cc([N+](=O)[O-])ccc1Cl,3,-6,0,-2,-7,-4,nt,nt
CC(C)n1ncc2c(C(=O)NCC(=O)Nc3ccccc3Br)cc(C3CC3)nc21,-4,-58,7,-2,-6,3,nt,nt
COc1cc(OC)c(NC(=O)c2ccco2)cc1Cl,3,4,7,1,3,0,nt,nt
N#Cc1cc(Sc2ccccn2)c([N+](=O)[O-])cc1C#N,17*,-28,2,3,2,5,0,-3
O=C(NC(=O)c1c(F)cccc1F)Nc1cccc(Oc2ncc(Cl)cn2)c1,0,nt,19,nt,3,0,nt,nt
COc1ccc(Cl)cc1NC(=O)CN(C)C(=O)c1cc(-c2ccncc2)nc2ccccc12,-4,-1,-7,21,-15,-10,nt,nt
O=C(NC(=S)N1CCN(c2ccc(Cl)cc2[N+](=O)[O-])CC1)c1ccco1,-4,14,17,-6,21,-16,nt,nt
NS(=O)(=O)c1ccc(NC(=S)N2CCN(c3ccc(Cl)c(Cl)c3)CC2)cc1,35*,-21,5,4,-4,-2,0,10
Cc1cccc(/C(N)=N/OC(=O)CCCc2ccccc2)c1,0,9,1,0,-4,-4,nt,nt
